Active and inactive are the calls of the source. The calls are words filed in the database; no cut-off is given here.
Experiments:
[1] = system: Punta Toro virus; assay: Antiviral activity against Punta Toro virus Adames infected Syrian golden hamster assessed as mean viral titer per 0.1 g of liver at 60 mg/kg, po twice daily administered 4 hrs before viral challenge measured on day 4 of viral infection; format: functional
[2] = system: Punta Toro virus; assay: Antiviral activity against 500 PFU Punta Toro virus Adames infected C57BL/6 mouse assessed as animals with detectable virus level in serum at 30 mg/kg, po twice daily administered 4 hrs before viral challenge measured on day 3 of viral infection; format: functional
In short: (§1)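 T-705 was suspended in 0.4% carboxymethylcellulose and given by oral gavage twice daily. Mice were infected subcutaneously with PTV. Five mice per group (10 placebo) were sacrificed on day 3 or 4. Liver homogenate or serum was serially diluted onto triplicate LLC-MK2 monolayers, and CPE was read at 6–8 days. The detection limit was 2.8 log10 CCID50 per 0.1 g liver or 0.1 ml serum.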

[3] = system: Punta Toro virus; assay: Antiviral activity against 500 PFU Punta Toro virus Adames infected C57BL/6 mouse assessed as survival at 100 mg/kg, po twice daily for 5 days administered 4 hrs before viral challenge; format: functional, organism-based; set-up: dose 100 mg/kg
In short: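 PTV was inoculated subcutaneously into mice in groups of 15 (25–30 placebo). Dosing was by oral gavage twice daily for 5–7 days, with T-705 suspended in 0.4% CMC and ribavirin in saline. Remaining animals were observed 21–28 days for survival and day of death. Test doses had first been checked for tolerance in uninfected animals.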

[4] = system: Punta Toro virus; assay: Antiviral activity against 500 PFU Punta Toro virus Adames infected C57BL/6 mouse assessed as mean day of death at 100 mg/kg, po twice daily for 5 days administered 4 hrs before viral challenge; format: functional
In short: (§2)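 Groups of 15 mice (25–30 placebo) were inoculated subcutaneously with PTV. Drug in 0.4% carboxymethylcellulose was given by oral gavage twice daily.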

[5] = system: Punta Toro virus; assay: Antiviral activity against 500 PFU Punta Toro virus Adames infected C57BL/6 mouse assessed as animals with detectable virus level in liver at 100 mg/kg, po twice daily administered 4 hrs before viral challenge measured on day 4 of viral infection; format: functional; in short: as §1
[6] = system: Punta Toro virus; assay: Antiviral activity against 500 PFU Punta Toro virus Adames infected C57BL/6 mouse assessed as animals with detectable virus level in liver at 75 mg/kg, po twice daily administered 4 hrs before viral challenge measured on day 4 of viral infection; format: functional; in short: as §1
[7] = system: Punta Toro virus; assay: Antiviral activity against 500 PFU Punta Toro virus Adames infected C57BL/6 mouse assessed as mean viral titer per 0.1 mL of serum at 200 mg/kg, po twice daily administered 4 hrs before viral challenge measured on day 4 of viral infection; format: functional
In short: (§3)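 Mice were infected subcutaneously with PTV and dosed by oral gavage twice daily; 5 per group (10 placebo) were killed on day 3 or 4. Liver homogenate or serum was serially diluted onto triplicate LLC-MK2 monolayers, and CPE was read 6–8 days later. 50% endpoints gave log10 CCID50 per 0.1 g liver or 0.1 ml serum. Detection range was 2.8–9.5; undetectable samples were assigned <2.8.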

[8] = system: Punta Toro virus; assay: Antiviral activity against 500 PFU Punta Toro virus Adames infected C57BL/6 mouse assessed as mean viral titer per 0.1 mL of serum at 100 mg/kg, po twice daily administered 4 hrs before viral challenge measured on day 4 of viral infection; format: functional; in short: as §3
[9] = system: Influenza A virus; assay: Antiviral activity against influenza A virus; format: functional, organism-based
[10] = system: Enterovirus C; assay: Antiviral activity against Poliovirus; format: functional, organism-based
[11] = system: Pichinde virus; assay: Antiviral activity against Pichinde virus An 4763 infected Syrian golden hamster assessed as mean day of death at 15 mg/kg, po twice daily for 7 days administered 4 hrs before viral-challenge; format: functional
[12] = system: Pichinde virus; assay: Antiviral activity against Pichinde virus An 4763 infected Syrian golden hamster assessed as mean viral titer per 0.1 g of liver at 60 mg/kg, po twice daily for 7 days administered 4 hrs before viral-challenge measured on day 7 of viral infection; format: functional
[13] = system: Pichinde virus; assay: Antiviral activity against Pichinde virus An 4763 infected Syrian golden hamster assessed as animals with detectable virus level in liver at 30 mg/kg, po twice daily for 7 days administered 4 hrs before viral-challenge measured on day 7 of viral infection; format: functional
[14] = system: Pichinde virus; assay: Antiviral activity against Pichinde virus An 4763 infected Syrian golden hamster assessed as animals with detectable virus level in serum at 15 mg/kg, po twice daily for 7 days administered 4 hrs before viral-challenge measured on day 7 of viral infection; format: functional
In short: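 Hamsters (groups of 15, placebo 25-30) were dosed orally by gavage twice daily (drug suspended in 0.4% CMC) after bilateral intraperitoneal challenge with 65 PFU. Five per group were killed on day 7. Liver homogenate or serum was serially diluted onto triplicate B-SC-1 wells, CPE was read at 6-8 days, and the 50% endpoint was taken. Range was 2.8-9.5 log10 CCID50/0.1 g or 0.1 ml, with undetectable assigned <2.8.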

[15] = system: Punta Toro virus; assay: Antiviral activity against 500 PFU Punta Toro virus Adames infected C57BL/6 mouse assessed as animals with detectable virus level in serum at 25 mg/kg, po twice daily administered 4 hrs before viral challenge measured on day 4 of viral infection; format: functional; in short: as §1
[16] = system: Punta Toro virus; assay: Antiviral activity against 500 PFU Punta Toro virus Adames infected C57BL/6 mouse assessed as mean serum ALT levels at 100 mg/kg, po twice daily administered 4 hrs before viral challenge measured on day 4 of viral infection; format: functional
In short: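 Subcutaneous PTV infection was followed by oral gavage twice daily with drug suspended in 0.4% CMC. Serum was collected from 5 sacrificed mice per group (10 placebo) on day 3 or 4. ALT activity was measured by kinetic assay, and sham-infected mice set the baselines.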

[17] = system: Punta Toro virus; assay: Antiviral activity against 500 PFU Punta Toro virus Adames infected C57BL/6 mouse assessed as mean serum ALT levels at 50 mg/kg, po twice daily administered 4 hrs before viral challenge measured on day 4 of viral infection; format: functional
In short: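 C57BL/6 mice received subcutaneous PTV, then oral gavage twice daily for 5–7 days. T-705 was given in 0.4% CMC and ribavirin in saline. Five mice per group (10 placebo) were killed on day 3 or 4, and serum was collected. ALT activity was measured by kinetic assay. Three sham-infected mice set baselines.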

[18] = system: Punta Toro virus; assay: Antiviral activity against 500 PFU Punta Toro virus Adames infected C57BL/6 mouse assessed as mean day of death at 30 mg/kg, po twice daily for 5 days administered 4 hrs before viral challenge; format: functional; in short: as §2
[19] = system: Punta Toro virus; assay: Antiviral activity against 500 PFU Punta Toro virus Adames infected C57BL/6 mouse assessed as animals with detectable virus level in liver at 10 mg/kg, po twice daily administered 4 hrs before viral challenge measured on day 3 of viral infection; format: functional; in short: as §1
[20] = system: Punta Toro virus; assay: Antiviral activity against 500 PFU Punta Toro virus Adames infected C57BL/6 mouse assessed as animals with detectable virus level in liver at 5 mg/kg, po twice daily administered 4 hrs before viral challenge measured on day 3 of viral infection; format: functional; in short: as §1
[21] = system: Pichinde virus; assay: Antiviral activity against Pichinde virus An 4763 infected Syrian golden hamster assessed as survival at 20 mg/kg, po twice daily for 7 days administered 72 hrs post viral-challenge; format: functional
[22] = system: Pichinde virus; assay: Antiviral activity against Pichinde virus An 4763 infected Syrian golden hamster assessed as inhibition of liver damage at 50 mg/kg, po twice daily for 7 days administered 72 hrs post viral-challenge measured on day 7 of viral infection; format: functional, organism-based; set-up: dose 50 mg/kg
[23] = system: Punta Toro virus; assay: Antiviral activity against 500 PFU Punta Toro virus Adames infected C57BL/6 mouse assessed as animals with detectable virus level in serum at 75 mg/kg, po twice daily administered 4 hrs before viral challenge measured on day 4 of viral infection; format: functional; in short: as §1

## NC(=O)c1nc(F)cnc1O [FAVIPIRAVIR]
[1]
  log10CCID50: <3.4
[2]
  Activity: 80%
[3]
  Activity: Active
[4]
  Activity: >21 days
[5]
  Activity: 0%
[6]
  Activity: 0%
[7]
  log10CCID50: <2.8
[8]
  log10CCID50: <2.8
[9]
  EC50: 0.083 µM
[10]
  EC50: 31 µM
[11]
  Activity: 11.1 days
[12]
  log10CCID50: <2.8
[13]
  Activity: 100%
[14]
  Activity: 80%
[15]
  Activity: 20%
[16]
  Activity: 33 IU/L
[17]
  Activity: 41 IU/L
[18]
  Activity: >21 days
[19]
  Activity: 0%
[20]
  Activity: 0%

## NC(=O)c1ncn([C@@H]2O[C@H](CO)[C@@H](O)[C@H]2O)n1 [RIBAVIRIN]
[21]
  Efficacy: 60%
[22]
  Activity: Active
[23]
  Activity: 20%

From ChEMBL document CHEMBL1154414, “In vitro and in vivo activities of T-705 against arenavirus and bunyavirus infections” (Antimicrob Agents Chemother, 2007)
